IC50 and Ratio IC50 data for five compounds are collected here from ChEMBL document CHEMBL5252557.

Assay [1] concerns the target Angiotensin-converting enzyme 2 (Homo sapiens, UniProt Q9BYF1). As to the kind of experiment: Inhibition of his-tagged SARS-COV2 S-RBD binding to C-terminal Fc-tagged human ACE2 expressed in HEK293 cells incubated for 2 hrs by Alphascreen assay. The format is cell-based. In a few lines: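 ACE2-Fc (2 nM) with His-tagged spike RBD, Wuhan variant (5 nM), plus protein A acceptor and nickel chelate donor beads (5 μg/mL each), in 20 mM Tris pH 7.4, 150 mM KCl, 0.05% CHAPS. Compounds added from 100× DMSO dilutions, in duplicate. 2 h at room temperature, then luminescence read. 100% = signal without RBD; 0% = both proteins plus DMSO.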

For assay [2], the target named is Programmed cell death protein 1/Programmed cell death 1 ligand 1 (Homo sapiens, UniProt Q15116+Q9NZQ7). Briefly: Inhibition of C-terminal his tagged human PD-1/human Fc tagged PDL-1 interaction expressed in HEK293 cells incubated for 2 hrs AlphaScreen assay. The format is cell-based. (In general: Alpha assays give light when donor and acceptor beads are brought close together.)

The species entered for another assay is Homo sapiens. Briefly: Selectivity index, ratio of IC50 for his tagged human PD-1/human Fc tagged PDL-1 interaction to IC50 for his-tagged FC tagged SARS-COV2 S-RBD binding to ACE2 (unknown origin).

Angiotensin-converting enzyme 2, sequence (Q9BYF1 whole entry): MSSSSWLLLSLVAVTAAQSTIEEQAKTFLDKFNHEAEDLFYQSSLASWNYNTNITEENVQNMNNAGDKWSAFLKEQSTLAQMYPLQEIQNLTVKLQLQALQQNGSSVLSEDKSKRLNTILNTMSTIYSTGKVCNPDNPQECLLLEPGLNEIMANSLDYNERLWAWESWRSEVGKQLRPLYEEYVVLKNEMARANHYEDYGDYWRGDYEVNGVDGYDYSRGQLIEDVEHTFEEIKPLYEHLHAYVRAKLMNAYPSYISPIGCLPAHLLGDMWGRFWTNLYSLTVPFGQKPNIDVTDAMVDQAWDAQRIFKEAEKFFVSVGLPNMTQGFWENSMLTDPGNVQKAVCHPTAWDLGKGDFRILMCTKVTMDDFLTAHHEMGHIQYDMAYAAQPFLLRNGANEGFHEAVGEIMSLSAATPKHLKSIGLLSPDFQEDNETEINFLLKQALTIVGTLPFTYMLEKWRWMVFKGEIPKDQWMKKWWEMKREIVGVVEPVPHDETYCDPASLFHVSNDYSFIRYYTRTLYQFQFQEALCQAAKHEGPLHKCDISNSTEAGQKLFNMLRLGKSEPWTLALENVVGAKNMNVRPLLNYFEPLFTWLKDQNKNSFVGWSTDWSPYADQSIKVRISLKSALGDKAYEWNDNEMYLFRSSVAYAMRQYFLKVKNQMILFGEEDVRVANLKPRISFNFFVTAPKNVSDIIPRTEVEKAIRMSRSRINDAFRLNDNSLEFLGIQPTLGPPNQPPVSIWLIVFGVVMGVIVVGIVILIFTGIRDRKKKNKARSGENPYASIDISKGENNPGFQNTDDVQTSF
Programmed cell death protein 1/Programmed cell death 1 ligand 1, sequence (Q15116 whole entry): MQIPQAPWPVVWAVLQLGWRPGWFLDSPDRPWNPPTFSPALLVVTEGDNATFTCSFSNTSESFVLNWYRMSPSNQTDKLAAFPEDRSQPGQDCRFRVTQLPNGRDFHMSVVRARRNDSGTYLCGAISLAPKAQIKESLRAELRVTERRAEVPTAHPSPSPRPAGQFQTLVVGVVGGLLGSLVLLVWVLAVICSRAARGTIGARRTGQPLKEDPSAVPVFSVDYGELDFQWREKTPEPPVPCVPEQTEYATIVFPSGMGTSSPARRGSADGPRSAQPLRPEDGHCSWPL
Programmed cell death protein 1/Programmed cell death 1 ligand 1, sequence (Q9NZQ7 whole entry): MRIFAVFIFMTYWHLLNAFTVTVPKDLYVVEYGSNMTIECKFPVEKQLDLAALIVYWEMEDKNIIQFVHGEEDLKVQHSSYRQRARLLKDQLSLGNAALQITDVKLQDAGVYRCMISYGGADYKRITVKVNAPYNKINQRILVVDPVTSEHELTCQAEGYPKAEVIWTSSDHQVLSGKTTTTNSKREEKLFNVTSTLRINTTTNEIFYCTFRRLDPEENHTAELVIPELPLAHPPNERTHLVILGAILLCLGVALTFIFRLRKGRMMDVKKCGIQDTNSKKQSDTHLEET

In general, IC50 refers to the point on the concentration scale where inhibition reaches its midpoint. Low values mean higher potency, high ones lower potency. As to `COc1cc(OC(C)=O)c(-c2c(OC(C)=O)cc(OC)c3c2C=C[C@@](C)(CCC2=C(C)CCCC2(C)C)O3)c2c1O[C@](C)(CCC1=C(C)CCCC1(C)C)C=C2`, the figures for the IC50 in assay [1] and in assay [2] were 65 µM and greater than 50 µM, respectively.

With `COc1cc(O)c(-c2c(O)cc(OC)c3c2C=C[C@](C)(CCC2=C(C)CCCC2(C)C)O3)c2c1O[C@](C)(CCC1=C(C)CCCC1(C)C)C=C2`, the IC50 in assay [1] was 1 µM; in assay [2], 6 µM. For the same compound, in the assay filed under Homo sapiens, the Ratio IC50 came to 5.9.

In assay [1], `Oc1ccc([C@@H]2c3c(O)cc(O)cc3[C@@H]3c4c(cc(O)cc4[C@H]2[C@@H]2c4cc(O)cc5c4[C@@H](c4cc(O)cc(O)c4[C@H]2c2ccc(O)cc2)[C@H](c2ccc(O)cc2)O5)O[C@H]3c2ccc(O)cc2)cc1` gave an IC50 of 0.25 µM.

For `COc1cc(OC(C)=O)c(-c2c(OC(C)=O)cc(OC)c3c2C=C[C@](C)(CCC2=C(C)CCCC2(C)C)O3)c2c1O[C@](C)(CCC1=C(C)CCCC1(C)C)C=C2`, the values for the IC50 in assay [1] and in assay [2] were 7.3 µM and 37 µM, respectively. Moreover, the Ratio IC50 in the assay filed under Homo sapiens was 5.

Take `COc1cc(OC(C)=O)cc2c1OC(C)(CCC1=C(C)CCCC1(C)C)C=C2` (configuration not stated): the IC50 in assay [1] is 63 µM; in assay [2], 66 µM. Further, the Ratio IC50 in the assay filed under Homo sapiens came out at 1.
